Active and inactive are the calls of the source.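 The calls were made as follows, unless noted: active = inhibition at or above 50% at 10 µM; inactive = inhibition below 50%.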
Tests used:
[1] = inhibitors of TNFa-induced NFkB p65 translocation, primary screen, imaging, HUVEC, MLSMR starter and 10KST1 sets (AID 438;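 active = inhibition above 20% together with a positive visual image hit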;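 also: compound added about 3h40 before a 20 min TNFalpha stimulation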;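 as to inhibition: signal is the nuclear over cytoplasmic p65 intensity ratio per well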); details: HUVEC TNFa-induced p65 nuclear translocation; cell count: measured here: nuclei count (cytotoxicity indicator), at 2.08 µM unless noted; inhibition: at 2 µM, stronger effect = higher value unless noted
[2] = reduction of polyQ htt aggregates in cells – imaging, exon1htt(103Q)mCFP cells, high-content imaging, primary screen (AID 483;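 active = visual image review flags a hit and inhibition of aggregation exceeds 20%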;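 also: compound exposure lasted 3 days before fixation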;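 as to nuclei count: percent of the per-plate median nuclei count of sample wells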); details: exon1htt(103Q)mCFP cell line, aggregate imaging, at 2 µM; inhibition of aggregation: stronger effect = higher value; nuclei count: measured here: cell count, toxicity
[3] = endothelial E-selectin expression blockers – imaging, HUVEC, immunofluorescence, MLSMR starter and 10KST1 sets, primary screen (AID 487;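 active = visually confirmed hit in the image check and inhibition above 20%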;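 as to inhibition: signal is fraction of cell area covered by stained E-selectin grains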;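 as to nuclei count: 100% = median nuclei count of all wells on the same plate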); details: HUVEC TNFalpha-induced E-selectin immunofluorescence imaging, at 2 µM; inhibition: stronger effect = higher value; nuclei count: measured here: cell number, toxicity
[4] = target: Voltage-gated potassium channel subunit beta-2 (Rattus norvegicus) (UniProt P62483); experiment: inhibitors of rat Kvbeta2 reductase activity – biochemical, NADPH fluorescence, primary screen (AID 622;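 active = fluorescence slope higher than the sample average by over 3 SD, cut at about -0.22 in these data, passing the limit was not always enough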;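 also: slope of raw intensity against log time taken from 70 to 1610 s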); details: recombinant KvBeta, 4-cyanobenzaldehyde reduction, at 10 µM, stronger effect = higher value
[5] = target: Voltage-gated potassium channel subunit beta-2 (Rattus norvegicus) (UniProt P62483); experiment: enhancers of rat Kvbeta2 NADPH turnover – biochemical, NADPH fluorescence, primary screen (AID 623;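 active = NADPH fluorescence slope more negative than the mean of all samples by about 3 SD, 99.7% confidence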;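 also: fluorescence intensity change per second fitted from 20 to 320 s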); details: Recombinant KvBeta, NADPH fluorescence decrease slope, 10 min; at 10 µM; stronger effect = lower value
[6] = target: Alpha-2C adrenergic receptor (Homo sapiens) (UniProt P18825); experiment: compounds altering alpha2C-coupled GIRK flux – cell-based, HEK293 alpha2C/GIRK1/2, thallium flux, primary screen (AID 624;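 active = fluorescence slope after compound addition differing from the mean of all screened samples at 99.7% confidence, in either direction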;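 also: slope of fluorescence ratio to pre-addition baseline per second over 15 to 24 s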); details: thallium flux BTC fluorescence, at 10 µM, actives lie on both sides
[7] = blockers of RIG-like receptor reporter activation – cell-based, Sendai virus stimulus, luciferase, 10K MLSCN set, TLR/RLR signaling modifier project, primary screen (AID 602276); details: HEK293 RL24 IRF3 luciferase reporter, at 10 µM, stronger effect = higher value;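 also: firefly luciferase from ISG56 promoter only with Renilla not read in this screen; 0% = Sendai virus plus DMSO and 100% = medium plus DMSO without virus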
[8] = TLR3 IRF3 reporter activation blockers – cell-based, poly I:C stimulus, luciferase, 10K MLSCN set, primary screen (AID 602277;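 active = inhibition of the reporter signal at or above 50%; inactive = inhibition below 50%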); details: HEK293-TLR3 RL24 IRF3 luciferase reporter, at 10 µM, stronger effect = higher value
[9] = target: Muscarinic acetylcholine receptor M4 (Homo sapiens) (UniProt P08173); experiment: M4-linked GIRK flux change, two-sided – cell-based, HEK293 M4/GIRK, thallium flux, BTC-AM, M4 allosteric agonist project, primary screen (AID 625;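 active = fluorescence slope after compound addition differing from the mean of all tested samples at 99.7% confidence, mostly higher but some lower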;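 also: thallium influx through GIRK channels coupled to M4 in HEK293 cells with BTC-AM dye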); details: at 10 µM, actives lie on both sides
Method in brief: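 assay system = HEK293 cells with M4 receptor and GIRK channels | medium = pH 7.3 thallium assay buffer | doses = 10 µM final, single point | timing = cells overnight at 37 °C, BTC-AM loading 1 h, reads 2 min total | signal = BTC-AM fluorescence, 1 Hz kinetic reads | read-out = post-addition slope, 15–24 s, of baseline-normalized fluorescence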

[10] = inhibitors of larval lipid processing in zebrafish, primary screen, whole organism, PED6 fluorescence, gall bladder and intestine (AID 686;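 active = a full or partial loss of lipid-probe fluorescence in the fish gall bladder, intestine or both, judged by eye; inactive = no fluorescence loss, or compound toxic to the fish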;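 also: larvae 5 to 7 days old with five fish per well; signal comes from phospholipase A2 cleavage of quenched PED6 carried via bile; overnight exposure to compound and PED6 before scoring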); details: Zebrafish larvae PED6 lipid processing, fluorescence scoring
Method in brief: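 Also added: quenched phospholipase substrate PED6, 100 nM final, ingested by larvae; System: zebrafish larvae, 5-7 d; Quantity: 5 larvae per well; Compound: 20 µM single dose; Schedule: overnight compound and PED6 incubation; Read-out: visual per-well fluorescence inhibition score; Measured by: By-eye fluorescence microscopy; Medium: E3.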

Alpha-2C adrenergic receptor (Homo sapiens), sequence (P18825 whole entry, looked up): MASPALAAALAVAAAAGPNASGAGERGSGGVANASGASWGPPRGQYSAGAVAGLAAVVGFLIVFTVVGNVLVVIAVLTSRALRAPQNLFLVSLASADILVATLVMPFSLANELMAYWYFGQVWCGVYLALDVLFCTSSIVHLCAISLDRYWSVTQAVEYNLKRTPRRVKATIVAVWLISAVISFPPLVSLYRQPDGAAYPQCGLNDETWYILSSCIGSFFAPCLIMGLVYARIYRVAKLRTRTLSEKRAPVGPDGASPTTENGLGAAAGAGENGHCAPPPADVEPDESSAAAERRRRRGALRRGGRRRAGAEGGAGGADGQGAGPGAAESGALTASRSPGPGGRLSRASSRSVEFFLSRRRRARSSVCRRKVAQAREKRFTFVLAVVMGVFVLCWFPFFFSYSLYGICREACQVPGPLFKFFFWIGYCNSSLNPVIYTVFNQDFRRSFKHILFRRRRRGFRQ
Voltage-gated potassium channel subunit beta-2 (Rattus norvegicus), sequence (P62483 whole entry, looked up): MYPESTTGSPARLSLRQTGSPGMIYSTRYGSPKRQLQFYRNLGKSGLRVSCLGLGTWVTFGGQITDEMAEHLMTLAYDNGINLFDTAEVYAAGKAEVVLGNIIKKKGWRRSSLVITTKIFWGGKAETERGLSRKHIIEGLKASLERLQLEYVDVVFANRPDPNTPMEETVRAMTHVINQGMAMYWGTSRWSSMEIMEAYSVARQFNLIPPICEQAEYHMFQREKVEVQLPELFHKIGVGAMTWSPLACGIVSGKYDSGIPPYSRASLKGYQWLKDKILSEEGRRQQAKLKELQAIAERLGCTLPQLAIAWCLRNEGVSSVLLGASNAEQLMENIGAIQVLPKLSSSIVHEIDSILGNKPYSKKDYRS
Muscarinic acetylcholine receptor M4 (Homo sapiens), sequence (P08173 whole entry, looked up): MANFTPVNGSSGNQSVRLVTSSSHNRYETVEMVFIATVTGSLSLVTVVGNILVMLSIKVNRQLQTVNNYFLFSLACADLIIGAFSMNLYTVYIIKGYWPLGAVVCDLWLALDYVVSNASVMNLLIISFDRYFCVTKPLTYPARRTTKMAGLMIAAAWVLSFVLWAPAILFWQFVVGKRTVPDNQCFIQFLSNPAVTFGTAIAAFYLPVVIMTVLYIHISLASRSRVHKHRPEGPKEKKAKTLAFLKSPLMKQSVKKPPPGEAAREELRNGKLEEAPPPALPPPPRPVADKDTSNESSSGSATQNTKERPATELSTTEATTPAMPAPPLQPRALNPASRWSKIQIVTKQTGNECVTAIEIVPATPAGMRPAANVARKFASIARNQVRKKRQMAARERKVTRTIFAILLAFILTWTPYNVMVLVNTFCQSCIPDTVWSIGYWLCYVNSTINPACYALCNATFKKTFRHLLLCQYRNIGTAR

| SMILES | cell count [1] | inhibition [1] | inhibition of aggregation [2] | nuclei count [2] | inhibition [3] | nuclei count [3] | fluorescence slope [4] | NADPH fluorescence slope [5] | slope [6] | inhibition [7] | inhibition [8] | fluorescence slope [9] | outcome [10] |
| --- | --- | --- | --- | --- | --- | --- | --- | --- | --- | --- | --- | --- | --- |
| COc1ccc(CC2C(=O)NC(=O)NC2=O)c(OC)c1 | 757 | 1.7% (inactive) | -24.3% (inactive) | 105% | -3.4% (inactive) | 105% | -0.406 (inactive) | 5.3e-05 (inactive) | 0.00731 (inactive) | -6.04% (inactive) | -0.414% (inactive) | – | – |
| COc1ccccc1N(CC(=O)NC1CCCCC1)C(=O)c1cnn(C(C)C)c1 | 526 | 2.5% (inactive) | 3.2% (inactive) | 102% | -128% (inactive) | 157% | -0.598 (inactive) | 9.1e-06 (inactive) | 0.00634 (inactive) | -9.99% (inactive) | -3.91% (inactive) | – | – |
| COc1ccc(CC[n+]2cc(/N=C(\C)[O-])on2)cc1OC | 648 | -23.5% (inactive) | -6% (inactive) | 130% | 48.2% (inactive) | 95.3% | -0.574 (inactive) | 6e-06 (inactive) | 0.00583 (inactive) | 7.77% (inactive) | 25.3% (inactive) | – | – |
| O=C(C(Cc1ccccc1)NS(=O)(=O)c1ccc(F)cc1)N1CCC2(CC1)OCCO2 (centres undefined) | 381 | -11.2% (inactive) | -7% (inactive) | 99.8% | -43.8% (inactive) | 122% | -0.437 (inactive) | 8.6e-06 (inactive) | 0.00508 (inactive) | 11.2% (inactive) | 37.1% (inactive) | – | – |
| CCNc1ccc(P(=S)(N(C)C)N(C)C)cc1 | 441 | 16.7% (inactive) | -8.4% (inactive) | 115% | -422% (inactive) | 153% | -0.622 (inactive) | -1.6e-05 (inactive) | 0.00749 (inactive) | 10.5% (inactive) | 26.1% (inactive) | – | – |
| COc1ccccc1/C=C1/C(=N/O)C2CCN1CC2 | 548 | -15% (inactive) | -6.2% (inactive) | 76.9% | 42.2% (inactive) | 105% | -0.467 (inactive) | -1.3e-05 (inactive) | 0.00314 (inactive) | 9.04% (inactive) | 36.5% (inactive) | – | – |
| Cc1cccc(C2=NCC(=O)N(CC(=O)NCc3ccco3)c3sc4c(c32)CCCC4)c1 | 291 | 14.7% (inactive) | 13.6% (inactive) | 92.1% | -48.4% (inactive) | 87.3% | -0.56 (inactive) | -8.4e-05 (inactive) | 0.00582 (inactive) | 14.4% (inactive) | 49.8% (inactive) | – | – |
| COc1ccc(CCn2c(O)c(C=NCc3cccnc3)c(=O)[nH]c2=O)cc1OC | 716 | -1.7% (inactive) | -17.3% (inactive) | 111% | 72.3% (active) | 90.2% | -0.629 (inactive) | 1.1e-05 (inactive) | 0.00366 (inactive) | 19.4% (inactive) | 18.7% (inactive) | – | – |
| COc1cc(/C=N/n2cnnc2)ccc1OC(=O)N(C)C | 615 | -19.9% (inactive) | -14.7% (inactive) | 114% | -3.5% (inactive) | 98.1% | -0.436 (inactive) | 3.1e-05 (inactive) | – | 13% (inactive) | 20.9% (inactive) | 0.0081 (inactive) | – |
| Nc1ccnn1C1CCNCC1 | 285 | 2.4% (inactive) | 6.2% (inactive) | 99.6% | -43.8% (inactive) | 127% | -0.541 (inactive) | 2.9e-05 (inactive) | 0.00512 (inactive) | 5.24% (inactive) | 17.3% (inactive) | – | – |
| Cn1c(=O)cc(SCC(=O)N2CCC3(CC2)OCCO3)c2ccc(Cl)cc21 | 442 | 0.9% (inactive) | 7.2% (inactive) | 84.4% | 22.8% (inactive) | 106% | -0.556 (inactive) | -3.6e-05 (inactive) | – | 32.3% (inactive) | 38.4% (inactive) | 0.00629 (inactive) | – |
| Cc1nc2ccccc2c(=O)n1-c1ccc(F)cc1 | 321 | -5% (inactive) | 7.1% (inactive) | 111% | -36.4% (inactive) | 111% | -0.456 (inactive) | 4.9e-06 (inactive) | 0.00327 (inactive) | 7.2% (inactive) | 36.9% (inactive) | – | – |
| Nc1ccccc1C(=O)OC1CSC1 | 621 | -8.7% (inactive) | -13.4% (inactive) | 102% | -29.1% (inactive) | 93.5% | -0.559 (inactive) | -2.7e-06 (inactive) | – | 20.2% (inactive) | 15% (inactive) | 0.00479 (inactive) | – |
| CCOC(=O)c1cccc([P+](=O)O)c1 | 570 | 0% (inactive) | 1.9% (inactive) | 95.2% | -41.6% (inactive) | 106% | -0.582 (inactive) | -3.4e-05 (inactive) | – | -12.3% (inactive) | -3.34% (inactive) | 0.00773 (inactive) | – |
| CCN(CC)CCN=Cc1c(O)n(CCC2=CCCCC2)c(=O)[nH]c1=O | 677 | -6% (inactive) | -1.5% (inactive) | 94.9% | 5.2% (inactive) | 104% | -0.618 (inactive) | -1.2e-05 (inactive) | 0.00557 (inactive) | -53.3% (inactive) | -117% (inactive) | – | – |
| O=C(CN1CCN(Cc2cccc(Cl)c2)C1=O)N1CCC2(CC1)OCCO2 | 363 | 1.1% (inactive) | 19.2% (inactive) | 73.9% | 26.2% (inactive) | 111% | -0.578 (inactive) | -1.5e-05 (inactive) | – | 4.07% (inactive) | 14% (inactive) | 0.00798 (inactive) | – |
| COc1ccccc1N1CCN(Cc2cccc(OC)c2O)CC1 | 509 | -6% (inactive) | 23.5% (inactive) | 95.4% | -10% (inactive) | 85.8% | -0.58 (inactive) | -0.000104 (inactive) | – | 14.4% (inactive) | 12.6% (inactive) | 0.0035 (inactive) | – |
| O=C(c1ccc2nc3ccc(Cl)cc3c(=O)n2c1)N1CCC2(CC1)OCCO2 | 758 | -20.4% (inactive) | 8% (inactive) | 110% | -56.7% (inactive) | 125% | -0.0098 (inactive) | 1.1e-05 (inactive) | – | -8.72% (inactive) | -12% (inactive) | 0.00414 (inactive) | – |
| CSc1ccc(CNC2CN3CCC2CC3)cc1 (centres undefined) | 350 | 0.2% (inactive) | -0.6% (inactive) | 103% | 32.3% (inactive) | 102% | -0.421 (inactive) | -9.5e-05 (inactive) | – | 12.2% (inactive) | 24.5% (inactive) | 0.00514 (inactive) | – |
| OC(CNC1CCCCC1)c1ccccc1 (centres undefined) | 317 | -2.5% (inactive) | 17.9% (inactive) | 107% | -91.2% (inactive) | 105% | -0.399 (inactive) | -4.1e-05 (inactive) | 0.00434 (inactive) | 10.6% (inactive) | 22.6% (inactive) | – | inactive |
| Cc1cccc(-n2c(O)c(C=NCCCN3CCOCC3)c(=O)[nH]c2=O)c1C | 710 | -3.5% (inactive) | 9.8% (inactive) | 96.5% | 26.7% (inactive) | 102% | -0.391 (inactive) | 2.3e-05 (inactive) | 0.00546 (inactive) | 0.794% (inactive) | 3.78% (inactive) | – | – |
| CN1CCN(c2c[nH]c(=O)[nH]c2=O)CC1 | 446 | 0% (inactive) | -25.3% (inactive) | 90.3% | -143% (inactive) | 105% | -0.495 (inactive) | -3.4e-05 (inactive) | 0.00648 (inactive) | 2.56% (inactive) | 19.8% (inactive) | – | – |
| O=C(C1CCCN(c2nnc(-n3cccc3)s2)C1)N1CCC2(CC1)OCCO2 (centres undefined) | 597 | -2.2% (inactive) | 1.5% (inactive) | 115% | 8.1% (inactive) | 92.8% | -0.388 (inactive) | -4.5e-05 (inactive) | 0.00502 (inactive) | -2.39% (inactive) | -5.8% (inactive) | – | inactive |
| NC(=O)OCCSc1nnc(-c2cccc(C(N)=S)c2)o1 | 330 | 3.5% (inactive) | -7.4% (inactive) | 107% | -48% (inactive) | 96.2% | -0.541 (inactive) | -9.5e-05 (inactive) | – | 17.8% (inactive) | 12.8% (inactive) | 0.00508 (inactive) | – |
| COC(=O)c1cncn1C(C)c1ccccc1 (centres undefined) | 671 | -3.4% (inactive) | -10.9% (inactive) | 97.9% | -88.8% (inactive) | 110% | -0.488 (inactive) | -2.9e-05 (inactive) | 0.0055 (inactive) | -53.9% (inactive) | 13.1% (inactive) | – | – |
| CCOC(=O)C1=C(N)OC(C)=C(C(=O)OCCOC)C12C(=O)Nc1ccccc12 (centres undefined) | 336 | 4.8% (inactive) | -0.2% (inactive) | 91.4% | -113% (inactive) | 97% | -0.454 (inactive) | -0.000189 (active) | 0.00493 (inactive) | 19.8% (inactive) | 32% (inactive) | – | inactive |
